Drawing on ChEMBL document CHEMBL1142533, “Structure-based virtual screening and biological evaluation of Mycobacterium tuberculosis adenosine 5'-phosphosulfate reductase inhibitors” (J Med Chem, 2008), this text covers Kd, Kinact and inhibition for ten compounds.

Assay [1] can be described thus: Binding affinity to Mycobacterium tuberculosis APS reductase. Summed up: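 Timed aliquots quenched in 2% charcoal/20 mM Na2SO3, radiolabeled sulfite in supernatant counted. kobs from single-exponential fit; Ki (=Kd) from kobs dependence on inhibitor concentration.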
The target in assay [2] is T1, Receptor-type tyrosine-protein phosphatase C (Homo sapiens) (UniProt P08575).
T1 sequence (whole entry): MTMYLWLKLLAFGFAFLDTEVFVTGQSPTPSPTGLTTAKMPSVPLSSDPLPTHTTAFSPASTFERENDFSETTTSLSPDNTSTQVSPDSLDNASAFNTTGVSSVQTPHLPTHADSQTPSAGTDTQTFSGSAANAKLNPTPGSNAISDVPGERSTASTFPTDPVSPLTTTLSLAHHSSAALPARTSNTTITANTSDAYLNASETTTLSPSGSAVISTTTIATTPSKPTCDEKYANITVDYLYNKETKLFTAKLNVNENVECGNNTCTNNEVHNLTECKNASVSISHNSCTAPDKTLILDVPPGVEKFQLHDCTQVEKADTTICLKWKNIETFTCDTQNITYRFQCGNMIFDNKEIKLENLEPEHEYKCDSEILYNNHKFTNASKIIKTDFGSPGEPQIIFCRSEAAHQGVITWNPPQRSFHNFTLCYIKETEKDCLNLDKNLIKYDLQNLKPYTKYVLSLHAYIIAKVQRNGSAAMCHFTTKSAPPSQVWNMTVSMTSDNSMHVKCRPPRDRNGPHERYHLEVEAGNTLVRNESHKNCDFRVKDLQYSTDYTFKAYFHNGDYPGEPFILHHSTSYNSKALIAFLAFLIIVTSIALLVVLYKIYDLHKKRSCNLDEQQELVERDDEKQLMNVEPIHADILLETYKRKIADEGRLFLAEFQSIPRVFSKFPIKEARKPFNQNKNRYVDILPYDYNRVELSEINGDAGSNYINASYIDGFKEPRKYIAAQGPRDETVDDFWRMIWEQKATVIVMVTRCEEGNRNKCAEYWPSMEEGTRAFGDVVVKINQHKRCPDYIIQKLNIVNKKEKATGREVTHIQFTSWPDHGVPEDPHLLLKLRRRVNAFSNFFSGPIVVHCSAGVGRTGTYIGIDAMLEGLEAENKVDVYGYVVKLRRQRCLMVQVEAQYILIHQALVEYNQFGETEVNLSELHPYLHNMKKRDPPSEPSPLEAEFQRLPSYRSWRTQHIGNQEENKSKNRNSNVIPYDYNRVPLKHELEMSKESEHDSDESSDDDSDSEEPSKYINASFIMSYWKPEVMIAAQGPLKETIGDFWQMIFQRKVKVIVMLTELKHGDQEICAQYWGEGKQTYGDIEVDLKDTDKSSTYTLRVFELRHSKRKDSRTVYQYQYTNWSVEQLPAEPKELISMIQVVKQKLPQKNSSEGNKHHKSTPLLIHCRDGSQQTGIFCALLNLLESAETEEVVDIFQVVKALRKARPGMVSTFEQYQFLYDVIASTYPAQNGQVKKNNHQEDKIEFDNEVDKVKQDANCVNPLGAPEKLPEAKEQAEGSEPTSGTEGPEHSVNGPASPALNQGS

Assay [3] relates to Mycobacterium tuberculosis. The experiment in a line: Inhibition of Mycobacterium tuberculosis APS reductase assessed as [35S]sulphite release at 100 uM.

On to `CC(=O)[C@H]1CC[C@H]2C34C=C[C@]5(C[C@@H](O)CC[C@]5(C)C3=CC[C@]12C)[C@H](C(=O)O)[C@@H]4C(=O)O`, for which the Kd in assay [1] was 127 µM.
In turn, `O=[N+]([O-])c1ccc(Sc2cccc[n+]2[O-])c2nonc12` yielded a Kd in assay [1] of 19.5 µM.
In assay [1], `O=C1c2cc(F)ccc2-c2cc(F)c([N+](=O)[O-])cc21` showed an equilibrium dissociation constant (Kd) of 44.6 µM.
As for `O=C1C(=O)c2cc([N+](=O)[O-])ccc2-c2ccccc21`, in assay [1], the affinity, expressed as Kd, was 6.81 µM. For the same compound, the Kinact in assay [2] worked out at 4300 M⁻¹ s⁻¹.
On to `CC(=O)Nc1cc2c(cc1[N+](=O)[O-])-c1ccccc1C2=O`, for which binding in assay [1] was put at a Kd of 31.8 µM.
With `O=C1c2ccccc2-c2c1cc([N+](=O)[O-])cc2[N+](=O)[O-]`, in assay [1], the dissociation constant Kd was 48.1 µM.
In turn, `O=C(O)CCc1nnc2c3ccccc3c3ccccc3c2n1` displayed a Kd in assay [1] of 46.9 µM. In assay [3], the inhibition is greater than 50%.
For `O=C1c2ccccc2-c2cc([N+](=O)[O-])c([N+](=O)[O-])cc21` the same measures were 37.1 µM and greater than 50%.
In assay [1], `O=C(O)C[S+]([O-])c1ccc2c3c(cccc13)C(=O)c1ccccc1-2` (centres undefined) had a Kd of 180 µM.
`Nc1nc(Sc2ccc([N+](=O)[O-])c3nonc23)c2nc[nH]c2n1` yielded a dissociation constant (Kd) in assay [1] of 15.2 µM. Further, the inhibition in assay [3] was greater than 90%.

For orientation: Kd means the free concentration of one partner at which half of the binding sites on the other are occupied at equilibrium, for simple one-to-one binding. Lower therefore signals a tighter complex. Usually inhibition stands for the percentage by which the read-out fell short of the control.
